Values after ≈ are worked out from the molar mass of the structure shown.
Tests used:
Format in all cases: functional
[1] = test system: Staphylococcus aureus; experiment: Antibacterial activity against erythromycin-susceptible Staphylococcus aureus ATCC 25923 incubated for 24 hrs by broth dilution method; settings: ATCC 25923, 24 h
Outline: (§1)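 CLSI broth microdilution in cation-adjusted Mueller-Hinton broth. Twofold dilutions spanned 0.25–128 or 0.5–256 µg/mL, with CAM and AZM as controls. Log-phase bacteria were added and incubated 24 h at 37 °C. MIC was read by turbidity as the concentration of the last clear well.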

[2] = test system: Streptococcus pyogenes; experiment: Antibacterial activity against erythromycin-susceptible Streptococcus pyogenes 1 clinical isolate incubated for 24 hrs by broth dilution method; outline: as §1
[3] = test system: Escherichia coli; experiment: Antibacterial activity against penicillin-susceptible Escherichia coli ATCC 25922 incubated for 24 hrs by broth dilution method; settings: ATCC 25922, 24 h; outline: as §1
[4] = test system: Pseudomonas aeruginosa; experiment: Antibacterial activity against penicillin-susceptible Pseudomonas aeruginosa ATCC 27853 incubated for 24 hrs by broth dilution method; settings: ATCC 27853, 24 h; outline: as §1
[5] = test system: Bacillus subtilis; experiment: Antibacterial activity against penicillin-susceptible Bacillus subtilis ATCC 9372 incubated for 24 hrs by broth dilution method; settings: ATCC 9372, 24 h; outline: as §1
[6] = test system: Staphylococcus aureus; experiment: Antibacterial activity against penicillin-resistant Staphylococcus aureus ATCC 31007 incubated for 24 hrs by broth dilution method; settings: ATCC 31007, 24 h
[7] = test system: Staphylococcus aureus; experiment: Antibacterial activity against methicillin-resistant Staphylococcus aureus ATCC 43300 incubated for 24 hrs by broth dilution method; settings: ATCC 43300, 24 h
[8] = test system: Streptococcus pneumoniae; experiment: Antibacterial activity against erythromycin-resistant Streptococcus pneumoniae B1 expressing the ermB incubated for 24 hrs by broth dilution method
[9] = test system: Streptococcus pneumoniae; experiment: Antibacterial activity against erythromycin-resistant Streptococcus pneumoniae AB11 expressing the ermB and mefA incubated for 24 hrs by broth dilution method
[10] = test system: Streptococcus pyogenes; experiment: Antibacterial activity against erythromycin-resistant Streptococcus pyogenes 2 clinical isolate incubated for 24 hrs by broth dilution method

CO[C@]1(C)C[C@@H](C)[C@H](O)[C@H](C)CN(C)C[C@@H](Cn2cc(-c3ccccc3)nn2)OC(=O)[C@H](C)[C@@H](O[C@H]2C[C@@](C)(OC)[C@@H](O)[C@H](C)O2)[C@H](C)[C@H]1O[C@@H]1O[C@H](C)C[C@H](N(C)C)[C@H]1O
MIC [1]: 0.5 µg/mL (≈ 0.58 µM)
MIC [2]: 0.5 µg/mL (≈ 0.58 µM)
MIC [3]: 64 µg/mL (≈ 74.2 µM)
MIC [4]: 64 µg/mL (≈ 74.2 µM)
MIC [5]: 1 µg/mL (≈ 1.16 µM)
MIC [6]: 128 µg/mL (≈ 148 µM)
MIC [7]: 256 µg/mL (≈ 297 µM)
MIC [8]: 64 µg/mL (≈ 74.2 µM)
MIC [9]: 64 µg/mL (≈ 74.2 µM)
MIC [10]: 64 µg/mL (≈ 74.2 µM)

CO[C@]1(C)C[C@@H](C)[C@H](O)[C@H](C)CN(C)C[C@H](COCc2cn(-c3ccc(C)cc3)nn2)OC(=O)[C@H](C)[C@@H](O[C@H]2C[C@@](C)(OC)[C@@H](O)[C@H](C)O2)[C@H](C)[C@H]1O[C@@H]1O[C@H](C)C[C@H](N(C)C)[C@H]1O
MIC [1]: 0.5 µg/mL (≈ 0.552 µM)
MIC [2]: 1 µg/mL (≈ 1.1 µM)
MIC [3]: 64 µg/mL (≈ 70.6 µM)
MIC [4]: 16 µg/mL (≈ 17.7 µM)
MIC [5]: ≤ 0.25 µg/mL
MIC [6]: 256 µg/mL (≈ 283 µM)
MIC [7]: 256 µg/mL (≈ 283 µM)
MIC [8]: 256 µg/mL (≈ 283 µM)
MIC [9]: 64 µg/mL (≈ 70.6 µM)
MIC [10]: 64 µg/mL (≈ 70.6 µM)

CO[C@]1(C)C[C@@H](C)[C@H](O)[C@H](C)CN(C)[C@@H](Cn2cc(-c3ccc(F)cc3)nn2)COC(=O)[C@H](C)[C@@H](O[C@H]2C[C@@](C)(OC)[C@@H](O)[C@H](C)O2)[C@H](C)[C@H]1O[C@@H]1O[C@H](C)C[C@H](N(C)C)[C@H]1O
MIC [1]: 64 µg/mL (≈ 72.7 µM)
MIC [2]: 16 µg/mL (≈ 18.2 µM)
MIC [3]: > 128 µg/mL
MIC [4]: > 128 µg/mL
MIC [5]: 32 µg/mL (≈ 36.4 µM)
MIC [6]: 128 µg/mL (≈ 145 µM)
MIC [7]: 128 µg/mL (≈ 145 µM)
MIC [8]: 256 µg/mL (≈ 291 µM)
MIC [9]: 128 µg/mL (≈ 145 µM)
MIC [10]: 128 µg/mL (≈ 145 µM)

CO[C@]1(C)C[C@@H](C)[C@H](O)[C@H](C)CN(C)C[C@H](Cn2cc(-c3ccc(Cl)cc3)nn2)OC(=O)[C@H](C)[C@@H](O[C@H]2C[C@@](C)(OC)[C@@H](O)[C@H](C)O2)[C@H](C)[C@H]1O[C@@H]1O[C@H](C)C[C@H](N(C)C)[C@H]1O
MIC [1]: 2 µg/mL (≈ 2.23 µM)
MIC [2]: 0.12 µg/mL (≈ 0.134 µM)
MIC [3]: 32 µg/mL (≈ 35.7 µM)
MIC [4]: 64 µg/mL (≈ 71.4 µM)
MIC [5]: 1 µg/mL (≈ 1.12 µM)
MIC [6]: 128 µg/mL (≈ 143 µM)
MIC [7]: 128 µg/mL (≈ 143 µM)
MIC [8]: 128 µg/mL (≈ 143 µM)
MIC [9]: 128 µg/mL (≈ 143 µM)
MIC [10]: 64 µg/mL (≈ 71.4 µM)

COc1cccc(-n2cc(COC[C@@H]3CN(C)C[C@@H](C)[C@@H](O)[C@H](C)C[C@@](C)(OC)[C@H](O[C@@H]4O[C@H](C)C[C@H](N(C)C)[C@H]4O)[C@@H](C)[C@H](O[C@H]4C[C@@](C)(OC)[C@@H](O)[C@H](C)O4)[C@@H](C)C(=O)O3)nn2)c1
MIC [1]: 2 µg/mL (≈ 2.17 µM)
MIC [2]: 2 µg/mL (≈ 2.17 µM)
MIC [3]: 128 µg/mL (≈ 139 µM)
MIC [4]: 128 µg/mL (≈ 139 µM)
MIC [5]: 2 µg/mL (≈ 2.17 µM)
MIC [6]: 256 µg/mL (≈ 278 µM)
MIC [7]: 256 µg/mL (≈ 278 µM)
MIC [8]: 128 µg/mL (≈ 139 µM)
MIC [9]: 64 µg/mL (≈ 69.4 µM)
MIC [10]: 64 µg/mL (≈ 69.4 µM)

CO[C@]1(C)C[C@@H](C)[C@H](O)[C@H](C)CN(C)C[C@H](Cn2cc(-c3ccc(F)cc3)nn2)OC(=O)[C@H](C)[C@@H](O[C@H]2C[C@@](C)(OC)[C@@H](O)[C@H](C)O2)[C@H](C)[C@H]1O[C@@H]1O[C@H](C)C[C@H](N(C)C)[C@H]1O
MIC [1]: 2 µg/mL (≈ 2.27 µM)
MIC [2]: 0.25 µg/mL (≈ 0.284 µM)
MIC [3]: 32 µg/mL (≈ 36.4 µM)
MIC [4]: 64 µg/mL (≈ 72.7 µM)
MIC [5]: 2 µg/mL (≈ 2.27 µM)
MIC [6]: 256 µg/mL (≈ 291 µM)
MIC [7]: 256 µg/mL (≈ 291 µM)
MIC [8]: 256 µg/mL (≈ 291 µM)
MIC [9]: 256 µg/mL (≈ 291 µM)
MIC [10]: 64 µg/mL (≈ 72.7 µM)

CO[C@]1(C)C[C@@H](C)[C@H](O)[C@H](C)CN(C)C[C@@H](COCc2cn(-c3ccc(OC(F)(F)F)cc3)nn2)OC(=O)[C@H](C)[C@@H](O[C@H]2C[C@@](C)(OC)[C@@H](O)[C@H](C)O2)[C@H](C)[C@H]1O[C@@H]1O[C@H](C)C[C@H](N(C)C)[C@H]1O
MIC [1]: 4 µg/mL (≈ 4.1 µM)
MIC [2]: 4 µg/mL (≈ 4.1 µM)
MIC [3]: 128 µg/mL (≈ 131 µM)
MIC [4]: > 128 µg/mL
MIC [5]: 2 µg/mL (≈ 2.05 µM)
MIC [6]: 64 µg/mL (≈ 65.6 µM)
MIC [7]: 32 µg/mL (≈ 32.8 µM)
MIC [8]: 32 µg/mL (≈ 32.8 µM)
MIC [9]: 16 µg/mL (≈ 16.4 µM)
MIC [10]: 32 µg/mL (≈ 32.8 µM)

CO[C@]1(C)C[C@@H](C)[C@H](O)[C@H](C)CN(C)C[C@H](COCc2cn(-c3ccc(OC(F)(F)F)cc3)nn2)OC(=O)[C@H](C)[C@@H](O[C@H]2C[C@@](C)(OC)[C@@H](O)[C@H](C)O2)[C@H](C)[C@H]1O[C@@H]1O[C@H](C)C[C@H](N(C)C)[C@H]1O
MIC [1]: 2 µg/mL (≈ 2.05 µM)
MIC [2]: 2 µg/mL (≈ 2.05 µM)
MIC [3]: 64 µg/mL (≈ 65.6 µM)
MIC [4]: 16 µg/mL (≈ 16.4 µM)
MIC [5]: 1 µg/mL (≈ 1.02 µM)
MIC [6]: 128 µg/mL (≈ 131 µM)
MIC [7]: 128 µg/mL (≈ 131 µM)
MIC [8]: 128 µg/mL (≈ 131 µM)
MIC [9]: 32 µg/mL (≈ 32.8 µM)
MIC [10]: 32 µg/mL (≈ 32.8 µM)

CO[C@]1(C)C[C@@H](C)[C@H](O)[C@H](C)CN(C)[C@@H](Cn2cc(-c3ccc(Cl)cc3)nn2)COC(=O)[C@H](C)[C@@H](O[C@H]2C[C@@](C)(OC)[C@@H](O)[C@H](C)O2)[C@H](C)[C@H]1O[C@@H]1O[C@H](C)C[C@H](N(C)C)[C@H]1O
MIC [1]: 32 µg/mL (≈ 35.7 µM)
MIC [2]: 16 µg/mL (≈ 17.8 µM)
MIC [3]: > 128 µg/mL
MIC [4]: > 128 µg/mL
MIC [5]: 16 µg/mL (≈ 17.8 µM)
MIC [6]: 128 µg/mL (≈ 143 µM)
MIC [7]: 64 µg/mL (≈ 71.4 µM)
MIC [8]: 256 µg/mL (≈ 286 µM)
MIC [9]: 128 µg/mL (≈ 143 µM)
MIC [10]: 64 µg/mL (≈ 71.4 µM)
